Laboratory results from ChEMBL document CHEMBL2390820, “3-Biphenylimidazo[1,2-a]pyridines or [1,2-b]pyridazines and analogues, novel Flaviviridae inhibitors” (Eur J Med Chem, 2013).
Converted amounts (≈) assume the structure as drawn.

Tests used:
[1] = Selectivity index, ratio of CC50 for Huh5-2 cells to EC50 for HCV genotype 1b infected in Huh5-2 cells; set-up: species or system Huh-5-2
Procedure, shortened: (§1)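 Selectivity index is the ratio of CC50 from the 3-day MTS/PMS proliferation assay to EC50 in the same cell line. For Huh 5-2 the EC50 is from the luciferase replicon assay; for MDBK it is from the MTS CPE assay.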

[2] = Cytotoxicity against MDBK cells assessed as growth inhibition after 3 days by MTS assay; type: cell-based, Bos taurus; details: cattle
Procedure, shortened: (§2)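 MDBK or Huh 5-2 cells were seeded at 5 × 10³/well in MEM-FCS, with serial compound dilutions added 24 h later. Cells proliferated 3 days at 37 °C, then metabolic activity was read by MTS/PMS. CC50 is the concentration inhibiting proliferation of exponentially growing cells by 50%, by linear interpolation.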

[3] = system: Hepatitis C virus; assay: Antiviral activity against HCV genotype 1b infected in Huh5-2 cells assessed as inhibition of viral replication after 4 days by luciferase reporter gene assay; type: functional, organism-based, Hepacivirus hominis, Huh-5-2; details: Hepatitis C virus, genotype 1b, Huh-5-2, 96 h
Procedure, shortened: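 Huh 5-2 cells carrying the HCV subgenomic luciferase replicon were seeded at 5 × 10³/well with compound and incubated 4 days at 37 °C. Medium was removed and luciferase activity quantified. EC50 is the minimum concentration reducing replicon-driven luciferase signal by 50%.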

[4] = Antiviral activity against BVDV NADL infected in MDBK cells assessed as inhibition of virus-induced cytopathic effect formation after 5 days by MTS assay; type: functional, cell-based, Bovine viral diarrhea virus 1-NADL; details: Bovine viral diarrhea virus isolates and strains, 120 h
Procedure, shortened: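 MDBK cells were seeded at 5 × 10³/well in MEM-FCS and held 24 h at 37 °C, 5% CO₂. Medium was replaced with 5-fold serial compound dilutions, then BVDV inoculum was added at MOI 2. CPE was read by MTS as OD at 490 nm. EC50 is the concentration giving 50% protection against virus-induced CPE, by linear interpolation.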

[5] = Cytotoxicity against human Huh5-2 cells assessed as growth inhibition after 3 days by MTS assay; type: cell-based, Huh-5-2; procedure, shortened: as §2
[6] = Selectivity index, ratio of CC50 for MDBK cells to EC50 for BVDV NADL infected in MDBK cells; procedure, shortened: as §1

Row | SMILES | EC50 [3] | Ratio CC50/EC50 [1] | CC50 at 72 h [2] | EC50 [4] | CC50 at 72 h [5] | Ratio CC50/EC50 [6]
1 | CC(C)(C)c1nc2ccc(-c3ccsc3)nn2c1-c1cccc(-c2ccco2)c1 | 8.6 µg/mL (≈ 21.5 µM) | 4.8 | > 100 µg/mL | > 100 µg/mL | 41.3 µg/mL (≈ 103 µM) | –
2 | COc1ccccc1-c1nc2ccc(-c3ccsc3)nn2c1-c1cccc(-c2ccc(O)cc2)c1 | 2.4 µg/mL (≈ 5.05 µM) | 9.2 | > 100 µg/mL | > 100 µg/mL | 22.1 µg/mL (≈ 46.5 µM) | –
3 | Fc1ccc(-c2nc3ccc(N4CCOCC4)nn3c2-c2ccc(-c3ccccc3)cc2)cc1 | – | – | > 50 µg/mL | > 50 µg/mL | 33.3 µg/mL (≈ 73.9 µM) | >1
4 | CN1CCN(c2ccc3nc(-c4ccc(F)cc4)c(-c4ccc(-c5ccccc5)cc4)n3n2)CC1 | – | – | > 50 µg/mL | > 50 µg/mL | 45.3 µg/mL (≈ 97.7 µM) | >1
5 | Fc1ccc(-c2nc3ccc(-c4ccccc4)nn3c2-c2ccc(-c3ccccc3)cc2)cc1 | – | – | > 50 µg/mL | > 50 µg/mL | 45.3 µg/mL (≈ 103 µM) | >1
6 | Fc1ccc(-c2nc3ccc(N4CCOCC4)nn3c2-c2cccc(-c3ccccc3)c2)cc1 | – | – | 12 µg/mL (≈ 26.6 µM) | 4 µg/mL (≈ 8.88 µM) | 11.1 µg/mL (≈ 24.6 µM) | 3
7 | COc1ccccc1-c1nc2ccc(-c3ccsc3)nn2c1-c1cccc(-c2ccco2)c1 | 15.1 µg/mL (≈ 33.6 µM) | 3.6 | – | – | 54.3 µg/mL (≈ 121 µM) | –

Continued, in another order:

Row | EC50 [3] | SMILES | Ratio CC50/EC50 [1] | CC50 at 72 h [2] | EC50 [4] | CC50 at 72 h [5] | Ratio CC50/EC50 [6]
8 | 11.2 µg/mL (≈ 25 µM) | Fc1ccc(-c2nc3ccc(-c4ccsc4)nn3c2-c2cccc(-c3ccccc3)c2)cc1 | 1.2 | 13 µg/mL (≈ 29 µM) | 1.7 µg/mL (≈ 3.8 µM) | 13.4 µg/mL (≈ 29.9 µM) | 8
9 | 1.63 µg/mL (≈ 4.13 µM) | COc1ccc(-c2cccc(-c3c(-c4ccc(F)cc4)nc4ccccn34)c2)cc1 | 21.3 | > 100 µg/mL | 2.8 µg/mL (≈ 7.1 µM) | 34.8 µg/mL (≈ 88.2 µM) | >36
10 | 53.1 µg/mL (≈ 125 µM) | CCOC(=O)c1nc2ccc(-c3ccsc3)cn2c1-c1cccc(-c2ccccc2)c1 | >2.2 | 67.7 µg/mL (≈ 159 µM) | > 67.7 µg/mL | > 118 µg/mL | –
11 | 28 µg/mL (≈ 69.2 µM) | Fc1ccc(-c2nc3ccccn3c2-c2cccc(-c3cc4ccccc4o3)c2)cc1 | 2 | – | – | 54.9 µg/mL (≈ 136 µM) | –
12 | 11.1 µg/mL (≈ 24.6 µM) | Fc1ccc(-c2nc3ccc(N4CCOCC4)nn3c2-c2ccccc2-c2ccccc2)cc1 | 1 | 31 µg/mL (≈ 68.8 µM) | 11 µg/mL (≈ 24.4 µM) | 11.1 µg/mL (≈ 24.6 µM) | 3
13 | 12.8 µg/mL (≈ 36.1 µM) | Fc1ccc(-c2nc3ccccn3c2-c2cccc(-c3ccco3)c2)cc1 | 1.9 | – | – | 24.7 µg/mL (≈ 69.7 µM) | –
14 | 3.5 µg/mL (≈ 8.92 µM) | COc1ccccc1-c1nc2ccccn2c1-c1cccc(-c2cccc(O)c2)c1 | 11.4 | – | – | 40.3 µg/mL (≈ 103 µM) | –
15 | 2.64 µg/mL (≈ 7.24 µM) | Fc1ccc(-c2nc3ccccn3c2-c2ccc(-c3ccccc3)cc2)cc1 | – | – | – | 36 µg/mL (≈ 98.8 µM) | –
16 | 21.8 µg/mL (≈ 56.4 µM) | CN1CCN(c2cccc(-c3c(-c4ccc(F)cc4)nc4ccccn34)c2)CC1 | 2.8 | – | – | 60.1 µg/mL (≈ 156 µM) | –
17 | 34.9 µg/mL (≈ 95.8 µM) | Fc1ccc(-c2nc3ccccn3c2-c2cccc(-c3ccccc3)c2)cc1 | 1.7 | – | – | 60.4 µg/mL (≈ 166 µM) | –
